Assay outcomes deposited in PubChem by several laboratories.
Platelet DG rel: modulates dense granule release in human platelets. AID 1663. 300,000 tested, 0.22% active. human platelet-rich plasma, SFLLRN dense granule ATP release, luminescence. inhibition, %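 (compounds screened at 7.5 µM in platelet-rich plasma)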;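 active = mean replicate score, as percent of positive control, at or above 50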
SENP8 block-1: SENP8 protease inhibition. AID 2540. Q96LD8. inhibition, % at 10 µM. purified SENP8, Z-RLRGG-aminoluciferin cleavage, luminescence. 330,000 tested, 1.2% active; in the data active = inhibition above about 50%
SENP1 inh: blocks the human SENP1 SUMO protease catalytic domain; 360,000 tested, 0.21% active; recombinant SENP1 catalytic domain, CyPet-SUMO1-YPet FRET cleavage; AID 624204; inhibition, % at 10 µM;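 active = inhibition at least 30% at 10 µM, raw YFP signal under a set limit, fluorescence ratio 0.5 to 1.5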;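 note: 0% = enzyme with DMSO and 100% = no enzyme wells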
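Assay system: hSENP1 catalytic domain, recombinant. Amount: SENP1 enzyme, 20 pM final. Schedule: 50 min reaction, RT, dark. Technique: FRET, CFP and YFP emission. Control set: no-enzyme wells low, DMSO-plus-enzyme wells high control.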
SENP7 inh: SENP7 protease inhibition | Q9BQF6 | recombinant SENP7, Z-RLRGG-aminoluciferin luminescence, 40 min | inhibition, % at 5 µM | 330,000 tested, 1.5% active;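 active = inhibition above about 50% at the single test dose, limit read from the data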;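 note: plate controls were DMSO with enzyme for no effect and no enzyme buffer wells for full effect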
Target sequence (Q9BQF6 706-1050 limits assumed): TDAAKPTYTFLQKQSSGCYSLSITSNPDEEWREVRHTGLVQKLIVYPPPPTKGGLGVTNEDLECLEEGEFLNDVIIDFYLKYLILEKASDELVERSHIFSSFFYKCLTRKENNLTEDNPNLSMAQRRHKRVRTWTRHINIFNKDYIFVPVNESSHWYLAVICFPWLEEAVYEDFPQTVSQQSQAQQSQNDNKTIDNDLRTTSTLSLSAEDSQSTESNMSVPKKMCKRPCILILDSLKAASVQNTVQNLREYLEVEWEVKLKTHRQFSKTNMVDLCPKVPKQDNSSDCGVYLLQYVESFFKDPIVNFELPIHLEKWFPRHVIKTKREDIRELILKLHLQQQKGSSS
SENP6 block: blocks the human protease SENP6 | Q9GZR1 | Recombinant SENP6 catalytic domain, aminoluciferin luminescence | inhibition, % at 10 µM | 330,000 tested, 1.8% active;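 active = inhibition above about 50% at the single tested dose, limit read from the data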;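 note: plate controls were DMSO wells with enzyme for no effect and DMSO wells lacking enzyme for full effect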
SENP8 block-2: inhibitors of human SENP8 protease; Q96LD8; AID 602440; recombinant SENP8, Nedd8 substrate fluorescence; 360,000 tested, 0.64% active; inhibition, % at 20 µM; in the data active = inhibition mostly above about 40%, no sharp cut-off; inactive = mostly below about 27%
SENP8 confirm: human SENP8 inhibition, confirmed. shares compounds with SENP7 inh. Recombinant SENP8, Z-RLRGG-aminoluciferin luminescence, 60 min. inhibition, % at 12.5 µM. 6,200 tested, 40% active. AID 488912;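 active = mean inhibition across replicates above about 50%, limit read from the data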
SENP6 conf: confirmation of human SENP6 protease inhibitors; inhibition, % at 12.5 µM; 6,200 tested, 58% active; recombinant SENP6, Z-RLRGG-aminoluciferin luminescence; shares compounds with SENP7 inh; AID 488915
SENP7 confirm: confirmation of human SENP7 protease inhibitors | shares compounds with SENP7 inh | recombinant SENP7, Z-RLRGG-aminoluciferin luminescence, 40 min | inhibition, % at 12.5 µM | 6,200 tested, 69% active | AID 488917
Casp3 SENP sel: selectivity test for SENP inhibitors: human caspase-3 inhibition. inhibition, % at 12.5 µM. purified caspase-3, Z-DEVD-aminoluciferin luminescence, 60 min. 6,200 tested, 60% active. shares compounds with SENP7 inh;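 active = mean inhibition above about 50%, limit read from the data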;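 note: plate controls were enzyme with DMSO for no effect and wells without caspase-3 for full effect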
Target sequence (P42574 28-227 limits assumed): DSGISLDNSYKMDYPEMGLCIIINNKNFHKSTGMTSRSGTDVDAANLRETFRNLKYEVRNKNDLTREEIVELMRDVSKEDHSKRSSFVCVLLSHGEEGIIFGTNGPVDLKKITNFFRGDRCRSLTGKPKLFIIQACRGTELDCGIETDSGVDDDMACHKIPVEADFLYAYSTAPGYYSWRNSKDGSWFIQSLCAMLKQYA
Luc interf: counter-screen for SENP inhibitors: luminescence interference. shares compounds with SENP7 inh. Pre-incubated SENP8/Z-RLRGG-aminoluciferin, luciferase luminescence interference. inhibition, % at 12.5 µM. 6,200 tested, 39% active. AID 488919;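 active = mean inhibition above about 50% when retested at one dose, limit read from the data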;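 note: plate controls were DMSO wells with completed reaction for no effect and substrate without enzyme for full effect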
* = called active by the depositor. Shown are actives, neighbours in structure and some others; about 2.6% of the full set was active somewhere.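 Rule for the calls, unless noted: active = mean inhibition above about 50% in the one-dose retest (limit read from the data); inactive = the rest.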

What do the screens show for `Cc1cccc(-n2ncc3c(N(C)C4CCCCC4)ncnc32)c1`?
Platelet DG rel: 21; SENP8 block-1: 68*; SENP1 inh: -47; SENP7 inh: 60*; SENP6 block: 67*; SENP8 block-2: -3; SENP8 confirm: -12; SENP6 conf: -7; SENP7 confirm: -4; Casp3 SENP sel: 1; Luc interf: 19

How did O=C(Nc1ccc2c(c1)OCO2)c1cccs1 do in these assays?
Platelet DG rel: 10; SENP8 block-1: 16; SENP1 inh: 3; SENP7 inh: 48; SENP6 block: 65*; SENP8 block-2: 0; SENP8 confirm: 49; SENP6 conf: 42; SENP7 confirm: 72*; Casp3 SENP sel: 74*; Luc interf: 55*

How did Clc1ccc2nc(-c3ccc4c(c3)OCO4)cn2c1 do in these assays?
Platelet DG rel: 7; SENP8 block-1: 78*; SENP1 inh: 0; SENP7 inh: 79*; SENP6 block: 75*; SENP8 block-2: -416; SENP8 confirm: 29; SENP6 conf: 86*; SENP7 confirm: 70*; Casp3 SENP sel: 64*; Luc interf: 11

What do the screens show for `CCO/N=C(\N)c1[nH]ncc1Br`?
Platelet DG rel: 4; SENP8 block-1: 2; SENP1 inh: 2; SENP7 inh: 3; SENP6 block: -6; SENP8 block-2: 27

Results for CCOC(=O)c1c(Nc2ccccc2)sc(/C=C2\C=Nc3ccccc32)c1O ?
Platelet DG rel: 1; SENP8 block-1: 2; SENP1 inh: -31; SENP7 inh: 3; SENP6 block: -3; SENP8 block-2: -121

How did COc1ccc2cc3cc(C(=O)N4CCCCCC4)oc3nc2c1 do in these assays?
Platelet DG rel: 18; SENP8 block-1: 79*; SENP1 inh: 1; SENP7 inh: 87*; SENP6 block: 77*; SENP8 block-2: -376; SENP8 confirm: 19; SENP6 conf: 82*; SENP7 confirm: 97*; Casp3 SENP sel: 69*; Luc interf: -1

What do the screens show for `Cc1cc(S(=O)(=O)NC(C)c2nnc3ccccn23)ccc1Br` (stereo not drawn)?
SENP8 block-1: 4; SENP1 inh: -2; SENP7 inh: -10; SENP6 block: 2; SENP8 block-2: 10

What do the screens show for `O=[N+]([O-])c1ccc2c(c1N1CCCCC1)=NC1(CCCCC1)[N+]=2[O-]`?
Platelet DG rel: -3; SENP8 block-1: 12; SENP1 inh: -3; SENP7 inh: 1; SENP6 block: 25; SENP8 block-2: 35

How did O=S(=O)(Nc1nc(-c2ccccc2)cs1)c1cc(Cl)ccc1Cl do in these assays?
Platelet DG rel: -3; SENP8 block-1: 5; SENP1 inh: 1; SENP7 inh: 6; SENP6 block: 5; SENP8 block-2: 16

Results for C=CCN1C(=O)C2(OCCCO2)c2cc(C)ccc21 ?
Platelet DG rel: 3; SENP8 block-1: 0; SENP1 inh: -1; SENP7 inh: 0; SENP6 block: 4; SENP8 block-2: 7

How did COc1ccc(-c2cc(C(=O)N3CCCC3)no2)cc1 do in these assays?
Platelet DG rel: -4; SENP8 block-1: 50; SENP1 inh: 4; SENP7 inh: 53*; SENP6 block: 74*; SENP8 block-2: 5; SENP8 confirm: 49; SENP6 conf: 52*; SENP7 confirm: 86*; Casp3 SENP sel: 80*; Luc interf: 39

How did Cc1cc(C)c(C(=O)N(CCN(C)C)CC2CCCN(Cc3ccccc3F)C2)o1 (stereo not drawn) do in these assays?
Platelet DG rel: -10; SENP8 block-1: -8; SENP1 inh: -4; SENP7 inh: -8; SENP6 block: -4; SENP8 block-2: 3

How did O=C(c1ccc([N+](=O)[O-])cc1)N1CCC(n2nnc3cc(F)ccc32)CC1 do in these assays?
Platelet DG rel: 8; SENP8 block-1: -3; SENP1 inh: -1; SENP7 inh: 0; SENP6 block: -7; SENP8 block-2: 4

Results for CCOc1cc(N2CCOCC2)c(OCC)cc1NC(=O)c1nn(CC)c(=O)c2ccccc12 ?
SENP8 block-1: -3; SENP1 inh: 5; SENP7 inh: 5; SENP6 block: -10; SENP8 block-2: 21

What do the screens show for `O=C(O)c1ccc(COc2ccc(Cl)cc2)o1`?
Platelet DG rel: -5; SENP8 block-1: 80*; SENP1 inh: -1; SENP7 inh: 82*; SENP6 block: 79*; SENP8 block-2: 16; SENP8 confirm: 91*; SENP6 conf: 90*; SENP7 confirm: 97*; Casp3 SENP sel: 32; Luc interf: 89*

Results for O=C(NC1=C(Nc2ccc(F)cc2)C(=O)c2ccccc2C1=O)c1ccc(Cl)cc1 ?
Platelet DG rel: 0; SENP8 block-1: 19; SENP1 inh: 1; SENP7 inh: 25; SENP6 block: 63*; SENP8 block-2: 93*; SENP8 confirm: 36; SENP6 conf: 60*; SENP7 confirm: 19; Casp3 SENP sel: 8; Luc interf: -1

Results for CCOc1ccc2nc(NC(=O)c3ccco3)sc2c1 ?
Platelet DG rel: 50*; SENP8 block-1: 92*; SENP1 inh: 0; SENP7 inh: 97*; SENP6 block: 97*; SENP8 block-2: -238; SENP8 confirm: 93*; SENP6 conf: 98*; SENP7 confirm: 102*; Casp3 SENP sel: 96*; Luc interf: 83*

Results for CSc1ccc(C2N=C(c3ccccc3)NO2)cc1 (stereo not drawn) ?
Platelet DG rel: 5; SENP8 block-1: 45; SENP1 inh: 1; SENP7 inh: 11; SENP6 block: 61*; SENP8 block-2: -100; SENP8 confirm: 20; SENP6 conf: 7; SENP7 confirm: 34; Casp3 SENP sel: 11; Luc interf: 18

How did NNC(=O)CCN(Cc1ccco1)S(=O)(=O)c1ccc(Cl)cc1 do in these assays?
Platelet DG rel: 15; SENP8 block-1: 6; SENP1 inh: -2; SENP7 inh: 3; SENP6 block: -7; SENP8 block-2: 11

How did CCCCN=C1NN=C(c2ccc3c(c2)OCCO3)CS1 do in these assays?
Platelet DG rel: -6; SENP8 block-1: 18; SENP1 inh: 3; SENP7 inh: -2; SENP6 block: 15; SENP8 block-2: -10
